Assay results: paper PMC8942385 (Medicinal chemistry research : an international journal for …, 2021)
Entries after “also recorded” stand apart in the source; their conditions may differ. Like-named read-outs stand apart in the source and are kept apart here.

Tests used:
h5-HT7A [1] = target: T1, h5-HT7A (Homo sapiens, UniProt P34969); experiment: HEK-5-HT7A / cAMP functional assay; type: cell-based; details: agonist mode
5-HT7R [2] = target: T2, 5-HT7R (Homo sapiens, UniProt P34969); experiment: GPCR Tango assay, β-arrestin recruitment; type: cell-based
T2 sequence (P34969 whole entry): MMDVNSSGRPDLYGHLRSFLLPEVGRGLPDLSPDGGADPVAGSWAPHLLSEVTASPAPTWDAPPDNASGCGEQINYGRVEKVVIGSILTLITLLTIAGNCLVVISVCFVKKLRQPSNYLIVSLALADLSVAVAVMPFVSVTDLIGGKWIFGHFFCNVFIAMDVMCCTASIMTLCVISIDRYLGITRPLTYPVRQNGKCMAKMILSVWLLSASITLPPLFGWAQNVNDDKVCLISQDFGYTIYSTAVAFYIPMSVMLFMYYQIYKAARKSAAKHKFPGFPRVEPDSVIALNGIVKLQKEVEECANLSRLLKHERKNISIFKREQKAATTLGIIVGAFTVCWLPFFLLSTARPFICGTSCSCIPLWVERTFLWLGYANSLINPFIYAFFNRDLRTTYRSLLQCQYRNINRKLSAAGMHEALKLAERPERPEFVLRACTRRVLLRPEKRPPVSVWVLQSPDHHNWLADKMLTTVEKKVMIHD

5-HT7R [3] = target: T2, 5-HT7R; details: cited from earlier work
h5-HT7A [4] = target: T1, h5-HT7A; details: cited from earlier work
5-HT1AR [5] = target: T3, 5-HT1AR (Homo sapiens, UniProt P08908); details: read-out: Binding affinity constant Ki, 5-HT1AR; cited from earlier work
T3 sequence (P08908 1-422): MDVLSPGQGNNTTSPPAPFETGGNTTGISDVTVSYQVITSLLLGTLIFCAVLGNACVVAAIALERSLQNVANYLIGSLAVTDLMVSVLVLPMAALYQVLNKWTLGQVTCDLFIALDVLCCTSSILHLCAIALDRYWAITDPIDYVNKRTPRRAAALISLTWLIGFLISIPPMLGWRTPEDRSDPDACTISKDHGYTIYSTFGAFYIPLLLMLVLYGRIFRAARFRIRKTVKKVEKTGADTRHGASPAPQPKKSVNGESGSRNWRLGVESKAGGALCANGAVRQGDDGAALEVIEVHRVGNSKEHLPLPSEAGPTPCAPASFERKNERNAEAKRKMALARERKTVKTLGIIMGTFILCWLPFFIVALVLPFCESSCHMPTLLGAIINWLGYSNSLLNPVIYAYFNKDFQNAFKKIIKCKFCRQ

5-HT7R [6] = target: T2, 5-HT7R; details: read-out: Binding affinity constant Ki, 5-HT7R; Table 1; cited from earlier work
D5R = D5R (Homo sapiens, UniProt P21918); experiment: PDSP radioligand binding, D5; details: for inhibition at 10 µM: read-out: Binding, D5: inhibition threshold class
In short: (§1)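 Radioligand competition binding run by NIMH-PDSP. Radioligands: [3H]8-OH-DPAT (5-HT1AR), [3H]Ketanserin (5-HT2AR), [3H]LSD (5-HT2BR), [3H]SCH23390 (D1R, D5R), [3H]N-Methylspiperone (D2R, D3R, D4R). […] Ki given as mean ± SEM of at least 3 independent assays, each in triplicate.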

NET = NET (Homo sapiens, UniProt P23975); experiment: PDSP radioligand binding, NET; details: for Binding, NET: inhibition threshold class: [3H]Nisoxetine, 10 μM concentration
NET, sequence (P23975 whole entry): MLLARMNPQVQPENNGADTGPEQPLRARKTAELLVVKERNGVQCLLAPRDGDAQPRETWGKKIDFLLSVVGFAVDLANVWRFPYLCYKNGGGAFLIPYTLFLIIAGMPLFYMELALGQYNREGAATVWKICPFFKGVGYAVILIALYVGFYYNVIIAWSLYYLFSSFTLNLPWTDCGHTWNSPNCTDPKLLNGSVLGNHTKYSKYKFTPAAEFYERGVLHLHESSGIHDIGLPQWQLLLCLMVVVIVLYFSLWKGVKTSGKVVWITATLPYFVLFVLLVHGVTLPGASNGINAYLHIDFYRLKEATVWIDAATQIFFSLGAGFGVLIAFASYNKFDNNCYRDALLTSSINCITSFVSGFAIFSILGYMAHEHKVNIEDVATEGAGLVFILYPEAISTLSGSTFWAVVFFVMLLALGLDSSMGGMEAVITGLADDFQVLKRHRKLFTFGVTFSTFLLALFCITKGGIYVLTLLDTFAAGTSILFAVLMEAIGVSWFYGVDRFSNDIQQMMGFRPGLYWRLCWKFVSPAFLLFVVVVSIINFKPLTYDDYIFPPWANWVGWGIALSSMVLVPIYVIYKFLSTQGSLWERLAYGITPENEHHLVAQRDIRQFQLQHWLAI

D3R = D3R (Homo sapiens, UniProt P35462); experiment: PDSP radioligand binding, D3; details: for Ki: Binding affinity constant Ki, D3, [3H]N-Methylspiperone
D3R, sequence (P35462 whole entry): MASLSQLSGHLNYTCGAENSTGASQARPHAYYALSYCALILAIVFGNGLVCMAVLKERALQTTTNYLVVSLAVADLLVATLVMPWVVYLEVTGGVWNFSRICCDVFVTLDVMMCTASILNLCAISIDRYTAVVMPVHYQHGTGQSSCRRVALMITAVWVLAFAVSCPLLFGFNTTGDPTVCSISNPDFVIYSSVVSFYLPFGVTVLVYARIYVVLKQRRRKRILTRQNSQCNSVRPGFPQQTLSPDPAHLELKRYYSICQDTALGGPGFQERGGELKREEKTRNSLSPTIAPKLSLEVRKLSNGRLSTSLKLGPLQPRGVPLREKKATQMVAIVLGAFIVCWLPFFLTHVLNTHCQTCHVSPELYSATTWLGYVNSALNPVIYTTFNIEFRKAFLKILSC
In short: as §1

5-HT2CR = target: T4, 5-HT2CR (Homo sapiens, UniProt P28335); experiment: PDSP radioligand binding, 5-HT2CR
T4 sequence (P28335 33-458): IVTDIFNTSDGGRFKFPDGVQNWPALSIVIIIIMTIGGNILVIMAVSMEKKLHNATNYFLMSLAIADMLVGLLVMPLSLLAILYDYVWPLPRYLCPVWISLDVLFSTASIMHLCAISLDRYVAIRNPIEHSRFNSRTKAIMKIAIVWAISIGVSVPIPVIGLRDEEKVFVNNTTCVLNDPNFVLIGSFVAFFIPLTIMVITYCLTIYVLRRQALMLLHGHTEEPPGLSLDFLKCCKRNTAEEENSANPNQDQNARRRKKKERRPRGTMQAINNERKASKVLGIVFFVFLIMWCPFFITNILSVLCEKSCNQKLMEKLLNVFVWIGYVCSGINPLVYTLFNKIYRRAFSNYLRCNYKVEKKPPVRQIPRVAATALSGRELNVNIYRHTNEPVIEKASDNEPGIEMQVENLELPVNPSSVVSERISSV

DAT = DAT (Homo sapiens, UniProt Q01959); experiment: PDSP radioligand binding, DAT; details: for Binding, DAT: inhibition threshold class: [3H]WIN35428, 10 μM concentration
DAT, sequence (Q01959 whole entry, species assumed): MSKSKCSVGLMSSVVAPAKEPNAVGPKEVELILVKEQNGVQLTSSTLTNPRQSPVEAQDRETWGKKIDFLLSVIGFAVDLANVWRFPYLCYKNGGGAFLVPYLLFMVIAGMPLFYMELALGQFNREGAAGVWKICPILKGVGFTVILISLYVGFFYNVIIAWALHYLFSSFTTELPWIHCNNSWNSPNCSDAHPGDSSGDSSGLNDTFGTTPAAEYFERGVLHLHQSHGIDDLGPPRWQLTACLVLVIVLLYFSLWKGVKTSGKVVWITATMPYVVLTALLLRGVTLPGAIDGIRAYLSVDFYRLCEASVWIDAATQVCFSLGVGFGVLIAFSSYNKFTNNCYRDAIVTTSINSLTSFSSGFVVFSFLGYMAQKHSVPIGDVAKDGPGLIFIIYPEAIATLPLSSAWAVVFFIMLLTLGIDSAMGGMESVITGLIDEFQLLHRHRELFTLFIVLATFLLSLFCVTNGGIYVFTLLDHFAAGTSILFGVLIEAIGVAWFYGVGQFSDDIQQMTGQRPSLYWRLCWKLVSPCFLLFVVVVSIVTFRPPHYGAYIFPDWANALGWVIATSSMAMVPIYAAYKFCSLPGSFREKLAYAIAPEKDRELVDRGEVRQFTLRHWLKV

D2R = D2R (Homo sapiens, UniProt P14416); experiment: PDSP radioligand binding, D2
In short: as §1

D1R = D1R (Homo sapiens, UniProt P21728); experiment: PDSP radioligand binding, D1; details: for inhibition at 10 µM: read-out: Binding, D1: inhibition threshold class
D1R, sequence (P21728 whole entry): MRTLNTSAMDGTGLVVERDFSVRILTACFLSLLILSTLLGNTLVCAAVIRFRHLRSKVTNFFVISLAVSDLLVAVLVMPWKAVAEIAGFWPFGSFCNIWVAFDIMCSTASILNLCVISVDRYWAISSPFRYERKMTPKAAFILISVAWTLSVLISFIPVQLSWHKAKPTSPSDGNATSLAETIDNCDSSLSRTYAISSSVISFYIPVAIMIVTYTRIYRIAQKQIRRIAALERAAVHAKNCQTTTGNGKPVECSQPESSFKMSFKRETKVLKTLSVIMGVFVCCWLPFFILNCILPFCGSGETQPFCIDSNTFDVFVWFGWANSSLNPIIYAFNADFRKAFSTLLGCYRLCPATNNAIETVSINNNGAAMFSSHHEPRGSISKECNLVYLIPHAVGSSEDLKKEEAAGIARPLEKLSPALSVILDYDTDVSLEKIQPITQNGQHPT
In short: as §1

5-HT7R [7] = target: T2, 5-HT7R; experiment: PDSP radioligand binding, 5-HT7R
SERT [8] = target: T5, SERT (Homo sapiens, UniProt P31645); experiment: PDSP radioligand binding, SERT; details: for Binding, SERT: inhibition threshold class: [3H]Citalopram, 10 μM concentration
T5 sequence (P31645 whole entry, species assumed): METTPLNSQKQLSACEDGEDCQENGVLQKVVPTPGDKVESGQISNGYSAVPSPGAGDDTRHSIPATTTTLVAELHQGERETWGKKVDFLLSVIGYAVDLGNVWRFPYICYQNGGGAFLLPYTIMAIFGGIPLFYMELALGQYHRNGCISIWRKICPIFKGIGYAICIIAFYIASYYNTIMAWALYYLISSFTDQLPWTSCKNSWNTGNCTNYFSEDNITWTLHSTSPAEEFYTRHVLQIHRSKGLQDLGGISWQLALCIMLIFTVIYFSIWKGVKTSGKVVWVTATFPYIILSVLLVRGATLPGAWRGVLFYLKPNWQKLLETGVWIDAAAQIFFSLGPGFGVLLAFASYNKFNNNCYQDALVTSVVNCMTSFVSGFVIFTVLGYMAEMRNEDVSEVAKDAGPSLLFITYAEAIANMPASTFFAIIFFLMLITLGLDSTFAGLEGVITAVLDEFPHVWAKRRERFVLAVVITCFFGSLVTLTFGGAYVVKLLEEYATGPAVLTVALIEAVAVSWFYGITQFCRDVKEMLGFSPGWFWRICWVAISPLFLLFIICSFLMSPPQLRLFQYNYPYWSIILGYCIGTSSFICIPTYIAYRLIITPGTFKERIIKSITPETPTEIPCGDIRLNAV

D4R = target: T6, D4R (Homo sapiens, UniProt P21917); experiment: PDSP radioligand binding, D4
T6 sequence (P21917 1-419): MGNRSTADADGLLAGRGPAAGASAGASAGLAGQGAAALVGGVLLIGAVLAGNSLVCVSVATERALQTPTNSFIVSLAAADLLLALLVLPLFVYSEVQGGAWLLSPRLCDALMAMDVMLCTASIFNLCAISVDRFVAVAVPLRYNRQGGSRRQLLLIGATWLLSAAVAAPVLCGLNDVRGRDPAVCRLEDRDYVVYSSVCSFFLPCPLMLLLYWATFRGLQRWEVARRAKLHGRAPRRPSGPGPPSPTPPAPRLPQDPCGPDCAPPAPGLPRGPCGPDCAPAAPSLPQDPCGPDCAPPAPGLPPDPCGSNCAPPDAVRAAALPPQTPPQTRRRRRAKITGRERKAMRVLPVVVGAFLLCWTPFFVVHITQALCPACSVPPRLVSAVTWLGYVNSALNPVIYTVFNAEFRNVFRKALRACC
In short: as §1

5-HT1AR [9] = target: T3, 5-HT1AR; experiment: PDSP radioligand binding, 5-HT1AR; details: [3H]8-OH-DPAT
In short: as §1

SERT [10] = target: T5, SERT; details: 10 μM concentration; cited from earlier work
[11] = Configurational stability of separated enantiomers; type: physicochemical; details: after chiral HPLC separation
5-HT2BR = 5-HT2BR (Homo sapiens, UniProt P41595); experiment: PDSP radioligand binding, 5-HT2BR; details: [3H]LSD
5-HT2BR, sequence (P41595 whole entry): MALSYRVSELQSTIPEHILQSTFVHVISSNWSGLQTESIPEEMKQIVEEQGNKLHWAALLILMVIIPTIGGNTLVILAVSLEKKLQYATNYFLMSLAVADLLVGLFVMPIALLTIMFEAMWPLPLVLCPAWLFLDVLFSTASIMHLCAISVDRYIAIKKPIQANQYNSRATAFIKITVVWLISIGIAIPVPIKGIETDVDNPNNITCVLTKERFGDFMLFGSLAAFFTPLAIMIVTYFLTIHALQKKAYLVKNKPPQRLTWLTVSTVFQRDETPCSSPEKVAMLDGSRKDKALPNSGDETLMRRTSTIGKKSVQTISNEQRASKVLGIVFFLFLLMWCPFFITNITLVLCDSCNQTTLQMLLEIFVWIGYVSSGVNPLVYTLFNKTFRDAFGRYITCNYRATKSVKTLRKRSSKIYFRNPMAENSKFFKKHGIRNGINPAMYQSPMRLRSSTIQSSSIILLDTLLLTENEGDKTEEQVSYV
In short: as §1

5-HT2AR = 5-HT2AR (Homo sapiens, UniProt P28223); experiment: PDSP radioligand binding, 5-HT2AR; details: [3H]Ketanserin
5-HT2AR, sequence (P28223 whole entry): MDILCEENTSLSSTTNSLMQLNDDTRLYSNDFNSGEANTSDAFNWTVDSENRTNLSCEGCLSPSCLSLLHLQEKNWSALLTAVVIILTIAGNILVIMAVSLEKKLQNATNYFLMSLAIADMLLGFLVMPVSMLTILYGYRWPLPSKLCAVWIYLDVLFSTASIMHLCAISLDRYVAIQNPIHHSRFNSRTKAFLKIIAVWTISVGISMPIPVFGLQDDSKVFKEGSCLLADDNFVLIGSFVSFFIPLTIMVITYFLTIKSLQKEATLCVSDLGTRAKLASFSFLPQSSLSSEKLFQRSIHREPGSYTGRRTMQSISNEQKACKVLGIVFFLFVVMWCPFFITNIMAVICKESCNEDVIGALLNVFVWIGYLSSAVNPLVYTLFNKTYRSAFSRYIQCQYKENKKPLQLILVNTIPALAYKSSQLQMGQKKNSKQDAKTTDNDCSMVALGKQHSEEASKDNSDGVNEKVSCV
In short: as §1

[12] = Binding affinity constant Ki, 5-HT1AR
[13] = [3H]SCH23390, 10 μM concentration
[14] = mean ± SEM, min 3 assays in triplicate

T1 sequence (P34969 1-445 isoform P34969-2): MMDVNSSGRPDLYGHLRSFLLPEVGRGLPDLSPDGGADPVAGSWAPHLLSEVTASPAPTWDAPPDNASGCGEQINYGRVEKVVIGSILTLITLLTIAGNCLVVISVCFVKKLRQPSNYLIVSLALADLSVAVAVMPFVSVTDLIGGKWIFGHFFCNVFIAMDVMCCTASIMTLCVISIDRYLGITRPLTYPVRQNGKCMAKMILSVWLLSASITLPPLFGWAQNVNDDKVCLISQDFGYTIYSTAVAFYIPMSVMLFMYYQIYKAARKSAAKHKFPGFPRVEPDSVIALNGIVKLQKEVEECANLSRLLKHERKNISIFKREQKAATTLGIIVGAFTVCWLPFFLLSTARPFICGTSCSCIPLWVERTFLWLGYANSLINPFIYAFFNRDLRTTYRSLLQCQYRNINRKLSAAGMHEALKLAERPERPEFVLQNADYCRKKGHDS

NCCc1c[nH]c2ccc(O)cc12 [Compound 5-HT, Serotonin, reference compound]
cAMP Hill (h5-HT7A [1]): 1.0±0.1 | β-arrestin Hill (5-HT7R [2]; agonist mode, Tango): 3.4±0.4

Clc1ccc(-c2n[nH]c3c2CCNCC3)cc1 [Compound 7, 3-(4-chlorophenyl)-1,4,5,6,7,8-hexahydropyrazolo[3,4-d]azepine]
β-arrestin Emax % (5-HT7R [3]): 62.7% | β-arrestin pEC50 (5-HT7R [3]): 6.8±0.2 | cAMP Emax % (h5-HT7A [4]): 94.7% | cAMP pEC50 (h5-HT7A [4]): 5.1±0.1 | EC50 (h5-HT7A [4]; read-out: cAMP EC50): 7790 nM | Ki (5-HT1AR [5]): > 10000 nM

Cc1nn(C)c(C)c1-c1cccc2c1CC[C@H](N(C)C)C2 [AS-19]
Ki (5-HT1AR [5]): 89.7 nM | Ki (5-HT7R [6]): 0.6 nM

CCOC(=O)C1(CCN2CCc3ccccc3C2)Cc2cc(Cl)ccc2C1=O (stereo not drawn) [Compound 3, ethyl 5-chloro-2-(2-(3,4-dihydroisoquinolin-2(1H)-yl)ethyl)-1-oxo-2,3-dihydro-1H-indene-2-carboxylate]
inhibition at 10 µM (D5R): < 50% | Binding, NET: inhibition threshold class (NET): MT (Missed threshold of 50% inhibition at 10 μM concentration) | Ki (D3R): 134 nM | Ki (5-HT2CR): 885 nM | Binding, DAT: inhibition threshold class (DAT): MT (Missed threshold of 50% inhibition at 10 μM concentration) | Ki (D2R): 747 nM | inhibition at 10 µM (D1R): < 50% | Ki (5-HT7R [7]): 3.39 nM | Binding, SERT: inhibition threshold class (SERT [8]): MT (Missed threshold of 50% inhibition at 10 μM concentration) | inhibition at 10 µM (D4R; read-out: Binding, D4: inhibition threshold class): < 50% | Ki (5-HT1AR [9]; [12]): 52 nM

O=C1c2ccc(Cl)cc2CC1CCN1CCc2ccccc2C1 (stereo not drawn) [Compound 1c, 5-chloro-2-(2-(3,4-dihydroisoquinolin-2(1H)-yl)ethyl)-2,3-dihydro-1H-inden-1-one]
Binding, SERT: inhibition threshold class (SERT [10]): MT (Missed threshold of 50% inhibition at 10 μM concentration) | Racemization of separated enantiomers [11]: racemizes readily; also recorded: quickly reverted to the racemic mixture in a matter of hours

CC1(CCN2CCc3ccccc3C2)Cc2cc(Cl)ccc2C1=O (stereo not drawn) [Compound 2, 5-chloro-2-(2-(3,4-dihydroisoquinolin-2(1H)-yl)ethyl)-2-methyl-2,3-dihydro-1H-inden-1-one]
inhibition at 10 µM (D5R): < 50% | Ki (5-HT2BR; Binding affinity constant Ki, 5-HT2BR): 174 nM | inhibition at 10 µM (NET; read-out: Binding, NET: inhibition threshold class): < 50% | Ki (D3R): 185 nM | Ki (5-HT2CR; Binding affinity constant Ki, 5-HT2CR, [3H]Mesulergine): 1740 nM | Ki (5-HT2AR; Binding affinity constant Ki, 5-HT2AR): 904 nM | inhibition at 10 µM (DAT; read-out: Binding, DAT: inhibition threshold class): < 50% | Ki (D2R): 1230 nM | inhibition at 10 µM (D1R): < 50% | Fold higher affinity at the 5-HT7R than clozapine (5-HT7R [7]): 2 fold | Fold lower affinity at the 5-HT7R than AS 19 (5-HT7R [7]): about 4 fold | Ki (5-HT7R [7]): 2.24 nM | inhibition at 10 µM (SERT [8]; read-out: Binding, SERT: inhibition threshold class): < 50% | Ki (D4R; Binding affinity constant Ki, D4, [3H]N-Methylspiperone): 1220 nM | Ki (5-HT1AR [9]; [12]): 1720 nM

CC1(CCN2CCc3ccccc3C2)Cc2cc(Cl)ccc2C1=O (single isomer, unassigned; (-)) [Compound 2a, (−)-5-chloro-2-(2-(3,4-dihydroisoquinolin-2(1H)-yl)ethyl)-2-methyl-2,3-dihydro-1H-inden-1-one]
Binding, D5: inhibition threshold class (D5R; [13]): MT (Missed threshold of 50% inhibition at 10 μM concentration) | Binding affinity constant pKi ± SEM, 5-HT2BR (5-HT2BR; [14]): 6.48 ± 0.04 | Ki (5-HT2BR; read-out: Binding affinity constant Ki, 5-HT2BR): 329 nM | Binding, NET: inhibition threshold class (NET): MT (Missed threshold of 50% inhibition at 10 μM concentration) | Binding, D3: inhibition threshold class (D3R; 10 μM concentration): MT (Missed threshold of 50% inhibition at 10 μM concentration) | cAMP Hill (h5-HT7A [1]): 1.3± 0.2 | cAMP pEC50 (h5-HT7A [1]): 6.9±0.3 | cAMP Emax % (h5-HT7A [1]; normalized to maximal serotonin effect): 82.8 ± 2.6% | EC50 (h5-HT7A [1]; read-out: cAMP EC50): 126 nM | Binding, 5-HT2CR: inhibition threshold class (5-HT2CR; 10 μM concentration): MT (Missed threshold of 50% inhibition at 10 μM concentration) | Binding affinity constant pKi ± SEM, 5-HT2AR (5-HT2AR; [14]): 6.08 ± 0.06 | Ki (5-HT2AR; read-out: Binding affinity constant Ki, 5-HT2AR): 834 nM | Binding, DAT: inhibition threshold class (DAT): MT (Missed threshold of 50% inhibition at 10 μM concentration) | Racemization of separated enantiomers [11]: No racemization | Binding, D2: inhibition threshold class (D2R; 10 μM concentration): MT (Missed threshold of 50% inhibition at 10 μM concentration) | Binding, D1: inhibition threshold class (D1R; [13]): MT (Missed threshold of 50% inhibition at 10 μM concentration) | Selectivity for 5-HT7R over 5-HT1AR (5-HT7R [7]): ~72 fold | Binding affinity constant pKi ± SEM, 5-HT7R (5-HT7R [7]; Table 1, [3H]LSD, mean ± SEM, min 3 assays in triplicate): 8.94 ± 0.06 | 5-HT7 Receptor Binding pKi (5-HT7R [7]; Table 3): 8.7 ± 0.1 | Ki (5-HT7R [7]; read-out: 5-HT7 Receptor Binding Ki, Table 3): 2.4 nM | Ki (5-HT7R [7]; read-out: Binding affinity constant Ki, 5-HT7R, Table 1, [3H]LSD): 1.2 nM | Binding, SERT: inhibition threshold class (SERT [8]): MT (Missed threshold of 50% inhibition at 10 μM concentration) | Binding affinity constant pKi ± SEM, D4 (D4R; [3H]N-Methylspiperone, mean ± SEM, min 3 assays in triplicate): 6.34 ± 0.07 | Ki (D4R; read-out: Binding affinity constant Ki, D4, [3H]N-Methylspiperone): 457 nM | Binding affinity constant pKi ± SEM, 5-HT1AR (5-HT1AR [9]; [14]): 7.06±0.07 | Ki (5-HT1AR [9]; read-out: Binding affinity constant Ki, 5-HT1AR): 86.3 nM | β-arrestin Emax % (5-HT7R [2]; agonist mode, Tango): 78.7 ± 5.7% | β-arrestin Hill (5-HT7R [2]; agonist mode, Tango): 1.2 ± 0.1 | β-arrestin pEC50 (5-HT7R [2]; agonist mode, Tango): 8.4 ± 0.1 | EC50 (5-HT7R [2]; read-out: β-arrestin EC50, agonist mode, Tango): 3.98 nM | Times higher activity than 5-HT in the β-arrestin pathway (5-HT7R [2]; relative to 5-HT): over 31 times
